# Measured values of several laboratories.
# Compare with care: the assays were run in different laboratories. pEC50, pIC50: −log10 of the molar value.
# Effect on: cell growth or viability
Compound,cell line,assay,setting,endpoint,value
NCCCCC(=O)Nc1ccccc1/N=c1\cc(-c2ccc3c(c2)OCO3)oc2ccccc12,MDA-MB-231,CCK-8,1 µM,inhibition,-5.88%
CNC(=O)c1cc(Oc2ccc(NC(=O)Nc3ccc(Cl)c(C(F)(F)F)c3)cc2)ccn1,MDA-MB-231,MTT,"50 µM, 24 h",viability,16.7%
COc1cc(C(=O)c2nc(-c3ccnc4[nH]ccc34)c[nH]2)cc(OC)c1OC,A-375,MTS,72 h,pIC50,7.55
Nc1nc2ccc(-c3c/c(=N\c4ccccc4NC(=O)CCN4CCOCC4)c4ccccc4o3)cc2o1,MDA-MB-231,CCK-8,1 µM,inhibition,-0.02%
COc1cc(C(=O)c2nc(-c3ccc4cc[nH]c4c3)c[nH]2)cc(OC)c1OC,A-375,MTS,72 h,pIC50,7.70
COc1cccc(NC(=O)Nc2ccc(Oc3nc4ccccc4n4cnnc34)cc2)c1,MDA-MB-231,MTT,"100 µM, 24 h",viability,24.6%
COc1cc(C(=O)c2nc(-c3cccc4c3CC(=O)N4)c[nH]2)cc(OC)c1OC,A-375,MTS,72 h,pIC50,7.56
Cc1nc(Nc2ncc(C(=O)Nc3c(C)cccc3Cl)s2)cc(N2CC[C@H](O)C2)n1,L-82,ATP luminescence,72 h,pIC50,< 5.00
NCCC(=O)Nc1ccccc1/N=c1\cc(-c2ccc3nc(N)oc3c2)oc2cc(O)ccc12,MDA-MB-231,CCK-8,1 µM,inhibition,22%
COc1cc(C(=O)c2nc(-c3cccc4cc[nH]c34)c[nH]2)cc(OC)c1OC,A-375,MTS,72 h,pIC50,7.69
O=C(Nc1ccc(Cl)cc1)Nc1ccc(Oc2nc3ccccc3n3cnnc23)cc1,MDA-MB-231,MTT,"25 µM, 24 h",viability,77.3%
COc1cc(C(=O)c2nc(-c3cccc4[nH]nnc34)c[nH]2)cc(OC)c1OC,A-375,MTS,72 h,pIC50,7.20
Oc1cccc(-c2nc(N3CCOCC3)c3oc4ncccc4c3n2)c1,MDA-MB-231,CCK-8,1 µM,inhibition,18.8%
C=C1C[C@@]23CC[C@H]4[C@@](C)(CCC[C@@]4(C)C(=O)O)[C@@H]2CC[C@@H]1C3,MRC5,MTT,75 h,pIC50,4.00
C[C@H]1CNCCN1c1nccc(-c2noc3c2CCC[C@@]32CCCc3sc(N)c(C#N)c32)n1,A-375,,5 days,pEC50,5.30
COc1ccc2/c(=N/c3ccccc3NC(=O)CN)cc(-c3ccc4c(c3)OCCO4)oc2c1,MDA-MB-231,CCK-8,1 µM,inhibition,12.6%
CN(C)c1cccc(Nc2nc(-c3ccncc3)nc3c2CNCC3)c1,A-375,MTT,,pIC50,4.05
O=c1[nH]cc(F)c(=O)[nH]1,C32,SRB,72 h,IC50,0.59 µg/mL
COc1cc(C(=O)c2nc(-c3ccsc3)c[nH]2)cc(OC)c1OC,A-375,MTS,72 h,pIC50,7.36
O=C(Nc1ccccc1/N=c1\cc(-c2ccc3c(c2)OCO3)oc2ccccc12)N1CCOCC1,MDA-MB-231,CCK-8,1 µM,inhibition,-4.28%
O=C(Nc1ccc(Oc2nc3ccccc3n3cnnc23)cc1)Nc1cccc(Cl)c1,MDA-MB-231,MTT,"100 µM, 24 h",viability,29.3%
NCCCC(=O)Nc1ccccc1/N=c1\cc(-c2ccc3c(c2)OCO3)oc2ccccc12,MDA-MB-231,CCK-8,1 µM,inhibition,8.02%
O=C(Nc1ccccc1)Nc1ccc(Oc2nc3ccccc3n3cnnc23)cc1,MDA-MB-231,MTT,"25 µM, 24 h",viability,70.1%
